APP 5'UTR act – APP 5'UTR luciferase reporter activation; activation, % at 2 µM; 190,000 compounds, 1% hits; SH-SY5Y APP 5'UTR luciferase reporter, luminescence; zero percent = DMSO vehicle wells;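 active = activation above a set limit, based on mean plus 3 SD of controls, cut at about 140% in these data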
STAT1 blocker – STAT1 signaling inhibition; NIH 3T3 STAT1-luciferase reporter, IFN-gamma, luminescence; inhibition, % at 5.5 µM; 200,000 compounds, 0.35% hits; AID 920;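 active = inhibition above a set limit, the mean inhibition across all tested compounds plus 3 SD, cut at about 34% in these data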;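 also: 0% = IFN-gamma with DMSO and 100% = IFN-gamma with 300 µM nifuroxazide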
STAT3 blocker – STAT3 signaling inhibition | U3A cells, IL-6 STAT3-luciferase reporter, luminescence; host cell line lacks STAT1 | inhibition, % at 5.5 µM | 190,000 compounds, 0.89% hits | AID 862;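 active = inhibition above the mean inhibition across all screened compounds plus 3 SD, cut at about 44% in these data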;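 also: 0% = DMSO only wells and 100% = 100 µM nifuroxazide control wells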
STAT3 act – increases IL-6 driven STAT3 reporter signal; activation (% of control), % at 5.6 µM; 190,000 compounds, 0.91% hits; U3A cells, IL-6 STAT3-luciferase reporter, luminescence; 100% = signal with IL-6 EC80 alone;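 active = activation above the screen-wide mean of compound activation plus 3 SD, cut at about 130% in these data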;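 also: 0% = background luminescence of wells with medium and substrate only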
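Test system: Human STAT1-deficient U3A cells with stable STAT3-luciferase reporter | Also added: Interleukin-6, 33 ng/mL | Timing: Compound pre-incubation 1 h before IL-6, then 6 h stimulation at 37 °C | Technique: Luciferase reporter luminescence | Read-out: Percent of IL-6-only median luminescence | Benchmarks: IL-6-only wells as 100% reference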
NF-kB expr up – compounds increasing NF-kB expression in human neuronal cells | AID 1239 | fold change at 12.5 µM | NF-kB reporter expression; hits give high values | 190,000 compounds, 1.6% hits; in the data active = fold change above about 3.3
STAT1 activator – activators of IFN-gamma induced STAT1 signaling; NIH 3T3 STAT1-luciferase reporter, luminescence; 100% = IFN-gamma alone, no compound; activation (% of control), % at 5.5 µM; 200,000 compounds, 2.6% hits;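 active = activation above the screen-wide mean activation plus 3 SD, cut at about 130% in these data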;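 also: raw ratio to IFN-gamma control signal so 100% means no change and 0% no light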
* hit, by the source's call; . = not tested or not shown. Rows were chosen to be rich in hits. Some 5.1% of all compounds tested hit in one or more screens of this group.

SMILES	APP 5'UTR act	STAT1 blocker	STAT3 blocker	STAT3 act	NF-kB expr up	STAT1 activator
O=C(COc1ccc(Br)cc1F)N1CCN(c2ncccn2)CC1	7	0	4	100	1.3	99
O=C(Nc1ccc(Cl)cc1)c1ccc2c(c1)OCO2	193*	-42	30	77	6.8*	139*
CCOc1ccc(C(=O)Nc2ccc(C(F)(F)F)n(C)c2=O)cc1	-12	-5	30	77	1.2	105
O=C(CN1CCSCC1)c1c[nH]c2ccccc12	2	14	-21	125	0.98	87
CNC(=S)NNS(=O)(=O)c1ccc(OC)cc1OC	-1	-3	11	100	0.83	102
CCCNC(=O)c1cc(-c2ccc(Br)cc2)on1	10	-22	5	99	3.6*	120
CCN(CC)S(=O)(=O)c1ccc(OC)c(NC(=S)Nc2ccc(C)c(C)c2)c1	19	-5	14	90	0.99	105
O=C(OCC(=O)c1c[nH]c2ccccc12)C1=COCCO1	37	-31	-23	121	2.4	129*
Cc1c(C(=O)OCC(=O)N2CC(=O)Nc3ccccc32)oc2ccc(Br)cc12	18	-1	17	90	1	101
Oc1ccc(-c2nnc(SCC3CCCCC3)o2)cc1	111	-21	12	98	4.9*	119
Cc1cc(C(=O)Nc2sc3c(c2C#N)CCC(C)C3)no1 (stereo unspecified)	66	-42	25	81	1.1	139*
CCCC(=O)Nc1ccc2oc(-c3ccc(OC)c(Br)c3)nc2c1	49	-11	6	99	1.5	108
CC(C)NC(=O)CSc1nncn1-c1ccccc1	-6	-3	2	102	1	101
O=C(Cn1ncc2c1-c1ccccc1OC2)N1CCN(Cc2ccc3c(c2)OCO3)CC1	15	6	17	90	0.9	95
Cc1cc(C2=NNC(=NC3CCCCC3)SC2)c(C)n1-c1c(C)n(C)n(-c2ccccc2)c1=O	6	2	-13	111	0.92	99
O=C(/C=C/c1ccccc1)c1ccccn1	10	-18	1	108	1.2	116
Cc1cc(S(=O)(=O)Nc2c(C(=O)O)[nH]c3ccccc23)ccc1F	-4	5	-34	135*	1	96
O=[N+]([O-])c1ccc(-c2cn(-c3ccccc3)c(=S)[nH]2)cc1	40	-34	-7	106	1.1	131*
Cc1cc(C(=O)NC(=S)Nc2ccccc2N2CCCC2)ccc1[N+](=O)[O-]	1	-4	-14	107	0.97	104
CCOc1ccc(NC(=O)CSc2nc3c([nH]c4ccccc43)c(=O)n2C)cc1	-5	14	-29	134*	1	86
CC(C)(C)NC(=O)COC(=O)/C=C/c1ccccc1[N+](=O)[O-]	-1	11	-9	106	1.2	90
Cc1cc(N2CCN(C(c3ccccc3)c3ccccc3)CC2)n2ncnc2n1	-2	-7	4	99	0.97	106
O=C(Nc1ccc2nn(-c3ccccc3)nc2c1)c1ccco1	81	-34	9	94	2.3	132*
CN(C)C=NC(=O)c1cc(C(=O)c2ccc(Cl)cc2Cl)c[nH]1	14	9	7	98	1.3	89
CCSc1nnc(NC(=O)c2cc(C)nc3ccccc23)s1	-9	-1	-1	105	0.78	101
SMILES	APP 5'UTR act	STAT1 blocker	STAT3 blocker	STAT3 act	NF-kB expr up	STAT1 activator
COc1ccc2nc(-n3c(O)c(C4=c5ccccc5=NC4=O)[nH]c3=S)sc2c1	0	-2	5	93	1	102
COc1ccc(CNc2nc3ccccc3n2C)c(OC)c1	120	-10	8	97	3.4*	108
Clc1ccc(Br)cc1-c1nc(-c2cccnc2)no1	10	-6	-43	141*	.	105
N/C(=N\OC(=O)COc1ccc(Cl)cc1Cl)c1ccccn1	78	25	30	77	5.2*	76
COCC(=O)N(c1ccccc1)C(C)C(=O)OC (stereo unspecified)	6	2	4	98	1.1	97
Cc1cc(/C=N/n2cnnc2)c(C)n1-c1ccc(OCc2ccccc2F)cc1	12	13	20	86	0.46	88
O=C(Oc1c(CN2CCOCC2)cc(Cl)c2cccnc12)c1ccc(F)cc1	-37	6	22	85	7.6*	98
CC(C)(C)n1ncc2c(=O)n(CC(=O)NCc3ccccc3)cnc21	168*	-55	-2	105	3	149*
Nc1cc(-c2nn[nH]n2)ccc1F	7	5	10	95	1	96
Cc1ccccc1OCc1nc2ccccc2[nH]1	131	-33	24	83	4.2*	130*
CN(C)c1ccc(/C=C/C(=O)c2ccccc2O)cc1	137*	-16	21	86	3.5*	115
COc1ccc(/C=C2\CCc3ccccc3C2=O)cc1OC	62	7	4	105	3.6*	94
Cc1ccc(SCc2cc(-c3ccc(Cl)cc3)no2)cc1	.	-2	5	101	1.2	102
O=C(Oc1ccc(/C=N/O)cc1)c1ccccc1Cl	61	-48	5	100	2	142*
COc1cccc(C(=O)/C=C/Nc2ccc(S(=O)(=O)Nc3cccc(C(C)=O)c3)cc2)c1	-2	15	22	84	0.57	86
O=C1CSC2=NCN(c3ccc4c(c3)OCO4)CN12	69	-8	-14	114	1.7	108
Fc1ccc(-c2ccc(Nc3cccc(F)c3)nn2)cc1	56	-50	17	91	1.7	144*
COc1cc(/C=C/C(=O)c2ccccc2O)cc(OC)c1OC	-5	7	-7	107	1.5	93
CS(=O)(=O)Nc1ccc(C2=NN(S(C)(=O)=O)C(c3ccc4c(c3)OCO4)C2)cc1 (stereo unspecified)	66	-49	-16	116	2.3	143*
CSc1nsc(SCC(=O)Nc2ccc3c(c2)OCCO3)n1	141*	-15	5	97	4*	114
O=C(NCc1ccncc1)C(=O)N/N=C/c1ccccn1	-11	-5	7	100	0.83	102
Cc1ccc(-n2c(C)nn(CCOc3ccccc3)c2=O)cc1	58	-40	-7	110	2.2	134*
O=C(CSc1ncc(-c2ccc(F)cc2)n1Cc1ccco1)Nc1ccc2c(c1)OCO2	62	-41	6	97	1.6	138*
O=C1C2C(c3ccccc3)(C(=O)N1c1ccc(Cl)cc1)C2(c1ccccc1)c1ccccc1 (stereo unspecified)	7	0	-1	100	0.47	100
CCc1nn2c(NCCOC)cc(C)nc2c1-c1ccc(F)cc1	-4	7	6	101	0.99	93
Cc1ccc(-n2nc(C)cc2Nc2ncc(Cl)cc2Cl)cc1	-29	4	-48	135*	1	96
Clc1ccccc1Cn1nnc(-c2cccs2)n1	41	-45	-30	128	1.8	143*
